Source: ChEMBL document CHEMBL1138525 (J Med Chem, 2009)
Active and inactive are the calls of the source. The rule behind the calls is not given here.

Assays:
P2Y purinoceptor 2 [1] = molecular target: P2Y purinoceptor 2 (Homo sapiens, UniProt P41231, R177A); experiment: Agonist activity at N-terminal HA epitope-tagged human P2Y2 receptor R177A mutant expressed in human 1321N1 cells assessed as increase in intracellular calcium level; type: functional, cell-based
In short: (§1)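 1321N1 astrocytoma cells stably expressing mutant receptor (retroviral transfection, G418 selection), loaded with Oregon Green BAPTA-1/AM in Krebs-HEPES pH 7.4 for 1 h at room temperature. Plated at 150000 cells/well and held 20 min at 28 °C in the dark. Efficacy relative to 100 µM carbachol.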

[2] = system: P2Y purinoceptor 2 (Homo sapiens), P41231 [Y118A]; experiment: Agonist activity at N-terminal HA epitope-tagged human P2Y2 receptor Y118A mutant expressed in human 1321N1 cells assessed as increase in intracellular calcium level relative to carbachol; type: functional, cell-based
Chain of P2Y purinoceptor 2 (Homo sapiens), P41231 [Y118A] (P41231 whole entry Y118A): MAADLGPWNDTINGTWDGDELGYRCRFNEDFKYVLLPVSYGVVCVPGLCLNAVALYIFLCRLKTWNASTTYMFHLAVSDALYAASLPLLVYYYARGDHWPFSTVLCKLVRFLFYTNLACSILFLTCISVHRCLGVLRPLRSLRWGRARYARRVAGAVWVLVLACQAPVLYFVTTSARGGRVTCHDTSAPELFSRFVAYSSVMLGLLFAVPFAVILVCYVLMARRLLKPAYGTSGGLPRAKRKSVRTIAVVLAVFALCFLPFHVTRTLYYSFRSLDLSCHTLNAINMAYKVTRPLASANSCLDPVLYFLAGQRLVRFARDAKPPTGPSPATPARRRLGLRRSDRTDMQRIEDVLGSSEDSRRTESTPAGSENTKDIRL
In short: (§2)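 Retrovirally transduced stable 1321N1 astrocytoma lines (wild-type lines of differing expression, or mutants) in suspension, loaded with Oregon Green BAPTA-1/AM for 1 h at room temperature. Cells were plated at 150000 per well in Krebs-HEPES pH 7.4 and held 20 min at 28 °C in the dark. Agonist was then injected, with fluorescence read at ex 485/em 520 nm for 60 × 0.4 s.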

P2Y purinoceptor 2 [3] = molecular target: P2Y purinoceptor 2 (Homo sapiens, UniProt P41231, S296A); experiment: Agonist activity at N-terminal HA epitope-tagged human P2Y2 receptor S296A mutant expressed in human 1321N1 cells assessed as increase in intracellular calcium level; type: functional, cell-based
Chain of P2Y purinoceptor 2 (Homo sapiens, UniProt P41231, S296A) (P41231 whole entry S296A): as the sequence (P41231 whole entry Y118A) above, with A118Y, S296A counted along it
In short: (§3)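 Retrovirally transduced stable 1321N1 astrocytoma lines (wild-type lines of differing expression, or mutants) in suspension, loaded with Oregon Green BAPTA-1/AM for 1 h at room temperature. Cells were plated at 150000 per well in Krebs-HEPES pH 7.4 and held 20 min at 28 °C in the dark.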

[4] = system: P2Y purinoceptor 2 (Homo sapiens), P41231 [S296A]; experiment: Agonist activity at N-terminal HA epitope-tagged human P2Y2 receptor S296A mutant expressed in human 1321N1 cells assessed as increase in intracellular calcium level relative to carbachol; type: functional, cell-based; in short: as §2
Chain of P2Y purinoceptor 2 (Homo sapiens), P41231 [S296A] (P41231 whole entry S296A): as the sequence (P41231 whole entry Y118A) above, with A118Y, S296A counted along it

P2Y purinoceptor 2 [5] = molecular target: T1, P2Y purinoceptor 2 (Homo sapiens, UniProt P41231); experiment: Agonist activity at N-terminal HA epitope-tagged wild type 3 human P2Y2 receptor expressed in human 1321N1 cells assessed as increase in intracellular calcium level; type: functional, cell-based; in short: as §3
T1 sequence (P41231 whole entry): as the sequence (P41231 whole entry Y118A) above, with A118Y counted along it

[6] = system: P2Y purinoceptor 2 (Homo sapiens), P41231 [UNDEFINED MUTATION]; experiment: Ratio of EC50 for N-terminal HA epitope-tagged human P2Y2 receptor C278S mutant to EC50 for wild type 3 human P2Y2 receptor
Chain of P2Y purinoceptor 2 (Homo sapiens), P41231 [UNDEFINED MUTATION] (P41231 whole entry, looked up, stated change not applied): as the sequence (P41231 whole entry Y118A) above, with A118Y counted along it

[7] = system: P2Y purinoceptor 2 (Homo sapiens), P41231 [Y198A]; experiment: Agonist activity at N-terminal HA epitope-tagged human P2Y2 receptor Y198A mutant expressed in human 1321N1 cells assessed as increase in intracellular calcium level relative to carbachol; type: functional, cell-based; in short: as §2
Chain of P2Y purinoceptor 2 (Homo sapiens), P41231 [Y198A] (P41231 whole entry Y198A): as the sequence (P41231 whole entry Y118A) above, with A118Y, Y198A counted along it

[8] = system: P2Y purinoceptor 2 (Homo sapiens), P41231 [R272A]; experiment: Agonist activity at N-terminal HA epitope-tagged human P2Y2 receptor R272A mutant expressed in human 1321N1 cells assessed as increase in intracellular calcium level up to 300 uM relative to carbachol; type: functional, cell-based; in short: as §2
Chain of P2Y purinoceptor 2 (Homo sapiens), P41231 [R272A] (P41231 whole entry R272A): as the sequence (P41231 whole entry Y118A) above, with A118Y, R272A counted along it

P2Y purinoceptor 2 [9] = molecular target: P2Y purinoceptor 2 (Homo sapiens, UniProt P41231, R180A); experiment: Agonist activity at N-terminal HA epitope-tagged human P2Y2 receptor R180A mutant expressed in human 1321N1 cells assessed as increase in intracellular calcium level; type: functional, cell-based; in short: as §1
Chain of P2Y purinoceptor 2 (Homo sapiens, UniProt P41231, R180A) (P41231 whole entry R180A): as the sequence (P41231 whole entry Y118A) above, with A118Y, R180A counted along it

P2Y purinoceptor 2 [10] = molecular target: P2Y purinoceptor 2 (Homo sapiens, UniProt P41231, R194H); experiment: Agonist activity at N-terminal HA epitope-tagged human P2Y2 receptor R194H mutant expressed in human 1321N1 cells assessed as increase in intracellular calcium level; type: functional, cell-based; in short: as §1
Chain of P2Y purinoceptor 2 (Homo sapiens, UniProt P41231, R194H) (P41231 whole entry R194H): as the sequence (P41231 whole entry Y118A) above, with A118Y, R194H counted along it

[11] = system: P2Y purinoceptor 2 (Homo sapiens), P41231 [R177A,R180A]; experiment: Agonist activity at N-terminal HA epitope-tagged human P2Y2 receptor R177A_R180A double mutant expressed in human 1321N1 cells assessed as increase in intracellular calcium level relative to carbachol; type: functional, cell-based; in short: as §2
Chain of P2Y purinoceptor 2 (Homo sapiens), P41231 [R177A,R180A] (P41231 whole entry R177A/R180A): as the sequence (P41231 whole entry Y118A) above, with A118Y, R177A, R180A counted along it

P2Y purinoceptor 2 [12] = molecular target: T1, P2Y purinoceptor 2; experiment: Agonist activity at N-terminal HA epitope-tagged wild type 4 human P2Y2 receptor expressed in human 1321N1 cells assessed as increase in intracellular calcium level; type: functional, cell-based; in short: as §3
P2Y purinoceptor 2 [13] = molecular target: T1, P2Y purinoceptor 2; experiment: Agonist activity at N-terminal HA epitope-tagged wild type 3 human P2Y2 receptor expressed in human 1321N1 cells assessed as increase in intracellular calcium level relative to carbachol; type: functional, cell-based; in short: as §2
[14] = system: P2Y purinoceptor 2 (Homo sapiens), P41231 [C278S]; experiment: Agonist activity at N-terminal HA epitope-tagged human P2Y2 receptor C278S mutant expressed in human 1321N1 cells assessed as increase in intracellular calcium level relative to carbachol; type: functional, cell-based; in short: as §2
Chain of P2Y purinoceptor 2 (Homo sapiens), P41231 [C278S] (P41231 whole entry C278S): as the sequence (P41231 whole entry Y118A) above, with A118Y, C278S counted along it

P2Y purinoceptor 2 [15] = molecular target: T1, P2Y purinoceptor 2; experiment: Agonist activity at N-terminal HA epitope-tagged wild type 4 human P2Y2 receptor expressed in human 1321N1 cells assessed as increase in intracellular calcium level relative to carbachol; type: functional, cell-based; in short: as §2
P2Y purinoceptor 2 [16] = molecular target: T2, P2Y purinoceptor 2 (Homo sapiens, UniProt P41231, R177A/R180A); experiment: Agonist activity at N-terminal HA epitope-tagged human P2Y2 receptor R177A_R180A double mutant expressed in human 1321N1 cells assessed as increase in intracellular calcium level; type: functional, cell-based; in short: as §1
T2 sequence (P41231 whole entry R177A/R180A): as the sequence (P41231 whole entry Y118A) above, with A118Y, R177A, R180A counted along it

[17] = system: P2Y purinoceptor 2 (Homo sapiens), P41231 [R180A]; experiment: Agonist activity at N-terminal HA epitope-tagged human P2Y2 receptor R180A mutant expressed in human 1321N1 cells assessed as increase in intracellular calcium level relative to carbachol; type: functional, cell-based; in short: as §2
Chain of P2Y purinoceptor 2 (Homo sapiens), P41231 [R180A] (P41231 whole entry R180A): as the sequence (P41231 whole entry Y118A) above, with A118Y, R180A counted along it

[18] = system: P2Y purinoceptor 2 (Homo sapiens), P41231 [R177A]; experiment: Agonist activity at N-terminal HA epitope-tagged human P2Y2 receptor R177A mutant expressed in human 1321N1 cells assessed as increase in intracellular calcium level relative to carbachol; type: functional, cell-based; in short: as §2
Chain of P2Y purinoceptor 2 (Homo sapiens), P41231 [R177A] (P41231 whole entry R177A): as the sequence (P41231 whole entry Y118A) above, with A118Y, R177A counted along it

P2Y purinoceptor 2 [19] = molecular target: T3, P2Y purinoceptor 2 (Homo sapiens, UniProt P41231, C278S); experiment: Agonist activity at N-terminal HA epitope-tagged human P2Y2 receptor C278S mutant expressed in human 1321N1 cells assessed as increase in intracellular calcium level; type: functional, cell-based; in short: as §1
T3 sequence (P41231 whole entry C278S): as the sequence (P41231 whole entry Y118A) above, with A118Y, C278S counted along it

P2Y purinoceptor 2 [20] = molecular target: T4, P2Y purinoceptor 2 (Homo sapiens, UniProt P41231, Y114A); experiment: Agonist activity at N-terminal HA epitope-tagged human P2Y2 receptor Y114A mutant expressed in human 1321N1 cells assessed as increase in intracellular calcium level; type: functional, cell-based; in short: as §1
T4 sequence (P41231 whole entry Y114A): as the sequence (P41231 whole entry Y118A) above, with Y114A, A118Y counted along it

P2Y purinoceptor 2 [21] = molecular target: P2Y purinoceptor 2 (Homo sapiens, UniProt P41231, R272A); experiment: Agonist activity at N-terminal HA epitope-tagged human P2Y2 receptor R272A mutant expressed in human 1321N1 cells assessed as increase in intracellular calcium level; type: functional, cell-based; in short: as §1
Chain of P2Y purinoceptor 2 (Homo sapiens, UniProt P41231, R272A) (P41231 whole entry R272A): as the sequence (P41231 whole entry Y118A) above, with A118Y, R272A counted along it

[22] = system: P2Y purinoceptor 2 (Homo sapiens), P41231 [Y114A]; experiment: Agonist activity at N-terminal HA epitope-tagged human P2Y2 receptor Y114A mutant expressed in human 1321N1 cells assessed as increase in intracellular calcium level relative to carbachol; type: functional, cell-based; in short: as §2
Chain of P2Y purinoceptor 2 (Homo sapiens), P41231 [Y114A] (P41231 whole entry Y114A): as the sequence (P41231 whole entry Y118A) above, with Y114A, A118Y counted along it

[23] = system: P2Y purinoceptor 2 (Homo sapiens), P41231 [UNDEFINED MUTATION]; experiment: Ratio of efficacy for N-terminal HA epitope-tagged human P2Y2 receptor R194H mutant to efficacy for wild type 3 human P2Y2 receptor
[24] = system: P2Y purinoceptor 2 (Homo sapiens), P41231 [R194H]; experiment: Agonist activity at N-terminal HA epitope-tagged human P2Y2 receptor R194H mutant expressed in human 1321N1 cells assessed as increase in intracellular calcium level relative to carbachol; type: functional, cell-based; in short: as §2
Chain of P2Y purinoceptor 2 (Homo sapiens), P41231 [R194H] (P41231 whole entry R194H): as the sequence (P41231 whole entry Y118A) above, with A118Y, R194H counted along it

P2Y purinoceptor 2 [25] = molecular target: T5, P2Y purinoceptor 2 (Homo sapiens, UniProt P41231, Y198A); experiment: Agonist activity at N-terminal HA epitope-tagged human P2Y2 receptor Y198A mutant expressed in human 1321N1 cells assessed as increase in intracellular calcium level; type: functional, cell-based; in short: as §1
T5 sequence (P41231 whole entry Y198A): as the sequence (P41231 whole entry Y118A) above, with A118Y, Y198A counted along it

P2Y purinoceptor 2 [26] = molecular target: T6, P2Y purinoceptor 2 (Homo sapiens, UniProt P41231, Y118A); experiment: Agonist activity at N-terminal HA epitope-tagged human P2Y2 receptor Y118A mutant expressed in human 1321N1 cells assessed as increase in intracellular calcium level; type: functional, cell-based; in short: as §1
T6 sequence (P41231 whole entry Y118A): as the sequence (P41231 whole entry Y118A) above

P2Y purinoceptor 2 [27] = molecular target: T3, P2Y purinoceptor 2; experiment: Antagonist activity at N-terminal HA epitope-tagged human P2Y2 receptor C278S mutant expressed in human 1321N1 cells assessed as inhibition of UTP-induced calcium mobilization; type: functional, cell-based
In short: (§4)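 1321N1 cells expressing wild-type or mutant receptor were dye-loaded with Oregon Green BAPTA-1/AM in Krebs-HEPES pH 7.4. Antagonist was preincubated for 20 min at 28 °C in the dark. Cells were then stimulated with UTP at a concentration giving 80-90% of maximal response. Calcium fluorescence read at 520 nm (excitation 485 nm).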

P2Y purinoceptor 2 [28] = molecular target: T6, P2Y purinoceptor 2; experiment: Antagonist activity at N-terminal HA epitope-tagged human P2Y2 receptor Y118A mutant expressed in human 1321N1 cells assessed as inhibition of UTP-induced calcium mobilization; type: functional, cell-based; in short: as §4
[29] = system: P2Y purinoceptor 2 (Homo sapiens), P41231 [UNDEFINED MUTATION]; experiment: Ratio of IC50 for N-terminal HA epitope-tagged human P2Y2 receptor C278S mutant to IC50 for wild type 3 human P2Y2 receptor
P2Y purinoceptor 2 [30] = molecular target: T4, P2Y purinoceptor 2; experiment: Antagonist activity at N-terminal HA epitope-tagged human P2Y2 receptor Y114A mutant expressed in human 1321N1 cells assessed as inhibition of UTP-induced calcium mobilization; type: functional, cell-based; in short: as §4
[31] = system: P2Y purinoceptor 2 (Homo sapiens), P41231 [R177A]; experiment: Antagonist activity at N-terminal HA epitope-tagged human P2Y2 receptor R177A mutant expressed in human 1321N1 cells assessed as inhibition of UTP-induced calcium mobilization; type: functional, cell-based; settings: concentration not given here
P2Y purinoceptor 2 [32] = molecular target: T5, P2Y purinoceptor 2; experiment: Antagonist activity at N-terminal HA epitope-tagged human P2Y2 receptor Y198A mutant expressed in human 1321N1 cells assessed as inhibition of UTP-induced calcium mobilization; type: functional, cell-based; in short: as §4
[33] = system: P2Y purinoceptor 2 (Homo sapiens), P41231 [R180A]; experiment: Antagonist activity at N-terminal HA epitope-tagged human P2Y2 receptor R180A mutant expressed in human 1321N1 cells assessed as inhibition of UTP-induced calcium mobilization; type: functional, cell-based; settings: concentration not given here
P2Y purinoceptor 2 [34] = molecular target: T1, P2Y purinoceptor 2; experiment: Antagonist activity at N-terminal HA epitope-tagged wild type 3 human P2Y2 receptor expressed in human 1321N1 cells assessed as inhibition of UTP-induced calcium mobilization; type: functional, cell-based; in short: as §4
P2Y purinoceptor 2 [35] = molecular target: T2, P2Y purinoceptor 2; experiment: Antagonist activity at N-terminal HA epitope-tagged human P2Y2 receptor R177A_R180A double mutant expressed in human 1321N1 cells assessed as inhibition of UTP-induced calcium mobilization; type: functional, cell-based; in short: as §4

Chain of P2Y purinoceptor 2 (Homo sapiens, UniProt P41231, R177A) (P41231 whole entry R177A): as the sequence (P41231 whole entry Y118A) above, with A118Y, R177A counted along it

For `Nc1ncnc2c1ncn2[C@@H]1O[C@H](COP(=O)(O)OP(=O)(O)OP(=O)(O)OP(=O)(O)OC[C@H]2O[C@@H](n3cnc4c(N)ncnc43)[C@H](O)[C@@H]2O)[C@@H](O)[C@H]1O` [DIADENOSINE TETRAPHOSPHATE], the EC50 (P2Y purinoceptor 2 [1]) was 1.23 µM, the Efficacy [2] was 15% and the EC50 (P2Y purinoceptor 2 [3]) was greater than 300 µM. The Efficacy [4] was 12%, the EC50 (P2Y purinoceptor 2 [5]) was 0.145 µM and the Ratio EC50 [6] was 560. For the same molecule, the Efficacy [7] was 117%, the Efficacy [8] was “inactive” and the EC50 (P2Y purinoceptor 2 [9]) was 0.423 µM. It also gave an EC50 (P2Y purinoceptor 2 [10]) of 0.185 µM, an Efficacy [11] of 98% and an EC50 (P2Y purinoceptor 2 [12]) of 0.167 µM. The Efficacy (P2Y purinoceptor 2 [13]) was 68%, the Efficacy [14] was “inactive” and the Efficacy (P2Y purinoceptor 2 [15]) was 100%. The EC50 (P2Y purinoceptor 2 [16]) was 0.665 µM, the Efficacy [17] was 68% and the Efficacy [18] was 86%. The EC50 (P2Y purinoceptor 2 [19]) was 81 µM, the EC50 (P2Y purinoceptor 2 [20]) was 0.17 µM and the EC50 (P2Y purinoceptor 2 [21]) was 740 µM. The Efficacy [22] was 128%, the Ratio efficacy [23] was 2 and the Efficacy [24] was 149%. The EC50 (P2Y purinoceptor 2 [25]) was 0.335 µM and the EC50 (P2Y purinoceptor 2 [26]) was 0.345 µM.

`Nc1c(S(=O)(=O)O)cc(Nc2ccc(Nc3nc(Cl)nc(Nc4cccc(S(=O)(=O)O)c4)n3)c(S(=O)(=O)O)c2)c2c1C(=O)c1ccccc1C2=O` [RB 2] showed an IC50 (P2Y purinoceptor 2 [27]) of 1.05 µM, an IC50 (P2Y purinoceptor 2 [28]) of 1.57 µM and a Ratio IC50 [29] of 0.6. For the same molecule, the IC50 (P2Y purinoceptor 2 [30]) was greater than 100 µM, the inhibition [31] was 55% and the IC50 (P2Y purinoceptor 2 [32]) was 9.3 µM. It also gave an inhibition [33] of 55%, an IC50 (P2Y purinoceptor 2 [34]) of 1.62 µM and an IC50 (P2Y purinoceptor 2 [35]) of 18.6 µM.
